The values that follow come from publication PMC5707466 (Chemical Science, 2015).

The Kd is the free concentration of one partner at which half of the binding sites on the other are occupied at equilibrium, for simple one-to-one binding.

A short description of data set [1]: Theoretical effective diffusion through microporous membrane. To be noted: 200 nm membrane pore radius. In outline:
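This is a calculation, not a measurement: Deff/D0 through the membrane was computed with the Renkin equation from hydrodynamic radius (RH) and pore radius (RP), with a membrane pore diameter of 0.4 μm. Theoretical effective diffusion times assumed continuous stirring of the chambers.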

Data set [2] in a line: SPR monitoring of sucrose diffusion/equilibration in dialysis chamber. To be noted: for t eff unstirred (experimental): passive mixing, fit of SPR data with eqn (2); for experimental effective diffusion time: unstirred. The class given is physicochemical. In a few lines:
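The dialysis chamber was a PDMS spacer (150 μm–1.0 mm) on the gold prism, filled with PBS and topped by a 0.4 μm-pore membrane. The sensor carried a 3-MPA-LHDLHD-OH monolayer. Sucrose was injected into the reservoir, and the SPR response was followed in the sensing chamber. Neither chamber was stirred, so mixing was by diffusion only. Effective diffusion time was fitted with c = ceq(1 – e^(–t/teff)).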

The nature of data set [3]: SPR calibration with sucrose solutions. The class given is physicochemical. The settings on record: absence of the microporous membrane; calibration slope. In outline: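 The SPR instrument was calibrated without the microporous membrane by successive injections of sucrose solutions with refractive indices from 1.33772 to 1.35589. Sensitivity is the response per refractive index unit (nm/RIU).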

The conditions of data set [4]: with microporous membrane.
In data set [5] the target is T1, CD36 (Homo sapiens, UniProt P16671). The data set is described as follows: CD36 SPR biosensor with dialysis chamber. The settings on record: for SPR signal change: 10 μM peptide, buffer (PBS), CD36 sensor. The class given is binding. In a few lines: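 Hexahistidine-tagged CD36 was captured by Cu2+ chelation on a 3-MPA-LHDLHD-OH monolayer. The monolayer was self-assembled overnight, then NTA-coupled via EDC/NHS. A PDMS spacer was filled with PBS and capped with a 0.4 μm-pore membrane. Peptide in PBS, untreated serum or whole blood was injected into the reservoir for 90 min per concentration. Triplicates ran in separate sensing chambers, with blank serum/blood in the reference channel and background subtracted.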
On the technique in general: Surface plasmon resonance follows binding to a sensor surface in real time, without labels.

Data set [6] addresses T1, CD36. In words: CD36 SPR biosensor without dialysis chamber. The class given is binding. To be noted: matrix not stated.
The target in data set [7] is T1, CD36. To be noted: saline solution (stated for DBG178); CD36 SPR biosensor; cited from earlier work.
Data set [8] addresses hexahistidine-tagged type B scavenger receptor CD36 (cluster of differentiation 36) (UniProt P16671). In words: SPR.
Data set [9] shares this target. In words: SPR. This is another data set of the same source.
Data set [10] shares this target. In words: SPR. This is another data set of the same source.

Like-named read-outs stand apart in the source and are kept apart here. Where no end group is shown, it is not given here. [ ]: non-standard residue; d: D form. AzaTyr = not defined here

T1 sequence (P16671 whole entry): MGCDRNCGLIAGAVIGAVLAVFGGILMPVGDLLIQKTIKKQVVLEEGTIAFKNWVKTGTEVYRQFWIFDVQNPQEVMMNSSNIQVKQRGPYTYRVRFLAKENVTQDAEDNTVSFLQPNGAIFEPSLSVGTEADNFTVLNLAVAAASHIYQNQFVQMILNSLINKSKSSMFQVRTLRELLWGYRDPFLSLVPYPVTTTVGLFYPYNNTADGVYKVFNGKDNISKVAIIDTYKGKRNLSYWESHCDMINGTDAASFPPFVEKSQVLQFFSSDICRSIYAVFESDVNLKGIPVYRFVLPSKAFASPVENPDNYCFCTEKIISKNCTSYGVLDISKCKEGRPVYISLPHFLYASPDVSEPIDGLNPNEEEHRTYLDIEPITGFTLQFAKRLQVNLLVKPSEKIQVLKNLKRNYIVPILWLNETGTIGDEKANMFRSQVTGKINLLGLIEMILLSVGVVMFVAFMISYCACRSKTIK
Chain of hexahistidine-tagged type B scavenger receptor CD36 (cluster of differentiation 36) (P16671 whole entry): as above

As to `OC[C@H]1O[C@@](CO)(O[C@H]2O[C@H](CO)[C@@H](O)[C@H](O)[C@H]2O)[C@@H](O)[C@@H]1O` [Sucrose, sucrose], in data set [1], the RH/RP stood at 0.00235. Moreover, the “t eff unstirred (experimental)” value is recorded as 5529 s in data set [2] (spacer 0.15 mm), 9892 s in [2] (spacer 0.30 mm), 26 590 s in data set [2] (spacer 0.60 mm) and 55 687 s in [2] (spacer 1.00 mm). Also, the “experimental effective diffusion time” value is reported as 15.5 h in [2] (spacer 1 mm (1000 μm), b26 prints unit as hours) and 1.5 h in data set [2] (spacer 150 μm). The “increase in equilibration time of the sensing chamber in absence of mixing” value in [2] (spacer 150 μm, unstirred experimental vs stirred theoretical) is reported as 300 fold. Also, the “SPR sensitivity without microporous membrane” value in data set [3] is reported as 2221 nm/RIU.

Consider “BSA: bovine serum albumin (BSA) (MW = 66.4 kDa)”, for which the “diffusion time required to observe a significant SPR response / large shift” value in data set [4] is around 8 h.

With “His-D-Trp-Ala-AzaTyr-D-Phe-Lys-NH2 [DBG178]”, at CD36 [5] (7.5 μM, human serum, dialysis chamber, 90 min, reference-subtracted, triplicate), the SPR response was determined as 0.49 ± 0.02 nm. At CD36 [5] (dialysis chamber), this molecule displayed an SPR signal change of 0.28 ± 0.11 nm. The “concentrations that could not be detected” value at CD36 [5] (dialysis chamber, saline/PBS, 90 min per concentration) is “below 5 μM”. In addition, the “difference in SPR response with vs without dialysis chamber” value at CD36 [5] (highest concentration) came out at 12%. In addition, the “SPR response with the microdialysis chamber” value at CD36 [5] (highest concentration, matrix not stated) is 0.78 nm. Besides, the “calibration curve signal in human serum (in words)” value at CD36 [5] (human serum vs PBS, same concentration range, Fig. 3) was “increased in signal compared to PBS”. Further, the “SPR response at nanomolar concentrations” value on CD36 [5] (nanomolar range, dialysis chamber) is listed as “below the detection limit of the SPR sensor”. The “analysis time sufficient to reach equilibrium of the SPR sensor” value on CD36 [5] (whole blood, dialysis chamber, Fig. SI4) was determined as 90 min. On CD36 [5] (whole human blood, 5, 7.5 and 10 μM, vs human serum, Fig. 3), the “SPR response in whole blood (in words)” value is reported as “in great agreement with human serum”. In addition, the “SPR response without the dialysis chamber” value on CD36 [6] (8.75 μM, no dialysis chamber) amounted to 0.71 ± 0.10 nm. Moreover, the “SPR response without the microporous membrane” value at CD36 [6] (highest concentration) is given as 0.89 nm. At CD36 [7], the Kd was 5 µM.

With “His-D-Trp-AzaLeu-Trp-D-Phe-Ala-NH2 [CP-2B(i), reference compound]”, the SPR signal change entry at CD36 [5] (dialysis chamber) is “–0.073 ± 0.030 nm”. Also, the Kd at CD36 [7] is 31 µM.

Consider H[dW]A[AzaTyr][dF]K-NH2 (reading uncertain; also: printed as His-D-Trp-Ala-AzaTyr-D-Phe-Lys-NH2) [DBG178 (His-D-Trp-Ala-AzaTyr-D-Phe-Lys-NH2)], for which the SPR response at the highest concentration in data set [8] came out at 0.78 nm. Further, the SPR response at 7.5 uM in data set [9] worked out at 0.46 nm. In [10], the Kd was 17 µM, the SPR response at 7.5 uM amounted to 0.49 nm, the SPR response at 8.75 uM came out at 0.71 nm and the SPR response at the highest concentration was 0.89 nm. The molecule further yielded an SPR signal change at 10 uM in data set [10] of 0.28 nm.
